Source: ChEMBL document CHEMBL3576811, “Small Molecule Disruptors of the Glucokinase-Glucokinase Regulatory Protein Interaction: 5. A Novel Aryl Sulfone Series, Optimization Through Conformational Analysis” (J Med Chem, 2015)

How the values were obtained:
Format in all cases: ADME, organism-based
[1] = Volume of distribution at steady state in Sprague-Dawley rat at 2 mg/kg, iv; conditions: in vivo, read-out: Vdss
Procedure, shortened: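 Sprague-Dawley rats dosed intravenously at 2 mg/kg in 100% DMSO. Plasma clearance, steady-state volume of distribution and terminal half-life derived from the plasma concentration-time profile.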

[2] = Cmax in Sprague-Dawley rat at 10 mg/kg, po after 4 hrs; parameters: dose 10 mg/kg, route oral; conditions: in vivo
Procedure, shortened: (§1)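 Sprague-Dawley rats given one 10 mg/kg oral dose in 1% Tween 80, 2% HPMC, 97% water. Plasma drug levels followed over time, giving Cmax, time to Cmax and AUC. Free concentration derived using the fraction unbound from rapid equilibrium dialysis.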

[3] = AUC in Sprague-Dawley rat at 10 mg/kg, po; conditions: in vivo; procedure, shortened: as §1
[4] = Oral bioavailability in Sprague-Dawley rat at 10 mg/kg; conditions: in vivo
Rattus norvegicus = assay: Free plasma concentration in Sprague-Dawley rat at 10 mg/kg, po after 4 hrs; conditions: in vivo; procedure, shortened: as §1

Vd [1]: 0.18 L/kg
Cmax [2]: 57.6 µM
AUC [3]: 568 µM·h
bioavailability [4]: 82%
Cp(f) (Rattus norvegicus): 0.43 µM
Compound: C[C@](O)(CO)c1ccc(-c2ncc(S(=O)(=O)c3ccc(N)nc3)s2)c(Cl)c1
